How the values were obtained:
[1] = target: T1, 5-hydroxytryptamine receptor 7 (Homo sapiens, UniProt P34969); assay: Ability to displace the radioligand [3H]5-carboximidotryptamine ([3H]-5-CT) from cloned human 5-hydroxytryptamine 7 receptor expressed in COS-7 cells; format: cell-based
Outline: (§1)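 Displacement of [3H]5-CT from cloned human 5-HT7 receptor expressed in COS-7 cells. Affinity reported as pKi, given as mean ± SE of 8–12 values.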

[2] = target: T2, Serotonin 2 (5-HT2) receptor (Rattus norvegicus, UniProt P30994+P08909+P14842); assay: Binding affinity towards 5-hydroxytryptamine 2 receptor by the displacement of [3H]ketanserin in rat cerebral cortex membrane; format: cell membranes
Outline: (§2)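 Displacement of [3H]ketanserin from rat cerebral cortex membranes at the 5-HT2 site. Affinity reported as pKi, given as mean ± SE of 8–12 values.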

[3] = target: 5-hydroxytryptamine receptor 6 (Homo sapiens, UniProt P50406); assay: Binding affinity towards human recombinant 5-hydroxytryptamine 6 receptor by the displacement of [3H]-5-CT]
[4] = target: 5-hydroxytryptamine receptor 4 (Cavia porcellus, UniProt O70528); assay: Binding affinity towards 5-HT4 receptor by the displacement of [3H]GR-113808 in guinea-pig striatum; format: tissue-based
Outline: (§3)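 Radioligand displacement binding at the named receptor preparation. Affinity reported as pKi, given as mean ± SE of 8–12 values.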

[5] = target: T1, 5-hydroxytryptamine receptor 7; assay: Binding affinity towards 5-HT7 receptor by the displacement of [3H]-5-CT] in human recombinant receptors in mammalian cell; outline: as §1
[6] = target: T3, 5-hydroxytryptamine receptor 2C (Homo sapiens, UniProt P28335); assay: Binding affinity towards 5-HT2C receptor by the displacement of [3H]mesulergine] in human recombinant receptors in mammalian cell; outline: as §3
T3 sequence (P28335 whole entry): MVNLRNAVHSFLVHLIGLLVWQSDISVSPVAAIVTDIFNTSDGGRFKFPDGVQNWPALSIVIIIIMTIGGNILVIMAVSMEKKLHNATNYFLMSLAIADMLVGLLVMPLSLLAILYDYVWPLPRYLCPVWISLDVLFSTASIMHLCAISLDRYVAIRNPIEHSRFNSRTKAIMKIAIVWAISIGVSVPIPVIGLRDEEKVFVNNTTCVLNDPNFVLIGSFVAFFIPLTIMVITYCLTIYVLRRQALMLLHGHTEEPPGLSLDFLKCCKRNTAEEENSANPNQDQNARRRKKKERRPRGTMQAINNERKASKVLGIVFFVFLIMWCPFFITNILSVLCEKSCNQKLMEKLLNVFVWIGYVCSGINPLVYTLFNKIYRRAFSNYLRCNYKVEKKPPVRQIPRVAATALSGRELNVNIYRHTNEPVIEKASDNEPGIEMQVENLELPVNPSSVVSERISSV

[7] = target: T4, 5-hydroxytryptamine receptor 1A (Homo sapiens, UniProt P08908); assay: Binding affinity towards 5-HT1A receptor by the displacement of [3H]-8-OH-DPAT] in human recombinant receptors in mammalian cell; outline: as §3
T4 sequence (P08908 whole entry): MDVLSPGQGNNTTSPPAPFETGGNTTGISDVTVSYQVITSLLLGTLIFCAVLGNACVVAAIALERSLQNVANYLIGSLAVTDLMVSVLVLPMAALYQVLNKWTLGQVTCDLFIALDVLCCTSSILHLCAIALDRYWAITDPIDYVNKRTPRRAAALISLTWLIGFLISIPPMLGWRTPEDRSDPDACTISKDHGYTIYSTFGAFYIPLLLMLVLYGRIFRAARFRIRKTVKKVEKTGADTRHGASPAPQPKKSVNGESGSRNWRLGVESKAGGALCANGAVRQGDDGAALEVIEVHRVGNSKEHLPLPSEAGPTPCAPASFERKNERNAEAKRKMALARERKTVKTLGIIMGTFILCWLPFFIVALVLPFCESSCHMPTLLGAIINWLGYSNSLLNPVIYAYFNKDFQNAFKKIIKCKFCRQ

[8] = target: 5-hydroxytryptamine receptor 1B (Homo sapiens, UniProt P28222); assay: Binding affinity towards 5-HT1B receptor by the displacement of [3H][…]] in human recombinant receptors in mammalian cell
[9] = target: Serotonin 3 (5-HT3) receptor; assay: Binding affinity towards 5-HT3 receptor by the displacement of [3H]GR-65630] in human recombinant receptors in mammalian cell; format: protein-complex assay; outline: as §3
[10] = target: T2, Serotonin 2 (5-HT2) receptor; assay: Binding affinity towards 5-HT2 receptor by the displacement of [3H]-ketanserin] in rat cerebral cortex; format: tissue-based; outline: as §2

T1 sequence (P34969 whole entry): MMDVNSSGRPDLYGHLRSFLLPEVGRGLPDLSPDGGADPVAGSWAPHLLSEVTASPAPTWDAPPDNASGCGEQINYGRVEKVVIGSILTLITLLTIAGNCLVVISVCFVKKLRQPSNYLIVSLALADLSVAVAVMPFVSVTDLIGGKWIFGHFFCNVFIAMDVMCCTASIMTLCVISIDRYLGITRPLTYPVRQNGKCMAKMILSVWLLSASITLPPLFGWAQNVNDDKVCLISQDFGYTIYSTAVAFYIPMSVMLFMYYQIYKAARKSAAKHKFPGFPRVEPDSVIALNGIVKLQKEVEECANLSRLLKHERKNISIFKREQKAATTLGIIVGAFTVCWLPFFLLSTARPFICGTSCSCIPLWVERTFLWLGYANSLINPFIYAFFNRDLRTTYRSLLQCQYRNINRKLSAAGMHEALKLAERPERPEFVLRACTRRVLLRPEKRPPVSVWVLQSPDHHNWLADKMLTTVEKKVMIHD
5-hydroxytryptamine receptor 1B, sequence (P28222 whole entry): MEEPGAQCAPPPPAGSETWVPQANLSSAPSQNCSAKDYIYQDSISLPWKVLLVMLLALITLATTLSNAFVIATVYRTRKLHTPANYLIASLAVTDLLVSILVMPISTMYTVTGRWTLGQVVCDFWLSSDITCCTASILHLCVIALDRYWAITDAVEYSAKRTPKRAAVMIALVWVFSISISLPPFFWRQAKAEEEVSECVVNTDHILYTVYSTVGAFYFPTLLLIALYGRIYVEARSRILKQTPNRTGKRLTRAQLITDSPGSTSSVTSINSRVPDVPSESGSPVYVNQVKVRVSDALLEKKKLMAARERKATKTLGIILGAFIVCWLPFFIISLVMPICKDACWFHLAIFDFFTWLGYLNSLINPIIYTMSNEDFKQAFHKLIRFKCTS
5-hydroxytryptamine receptor 4, sequence (O70528 whole entry): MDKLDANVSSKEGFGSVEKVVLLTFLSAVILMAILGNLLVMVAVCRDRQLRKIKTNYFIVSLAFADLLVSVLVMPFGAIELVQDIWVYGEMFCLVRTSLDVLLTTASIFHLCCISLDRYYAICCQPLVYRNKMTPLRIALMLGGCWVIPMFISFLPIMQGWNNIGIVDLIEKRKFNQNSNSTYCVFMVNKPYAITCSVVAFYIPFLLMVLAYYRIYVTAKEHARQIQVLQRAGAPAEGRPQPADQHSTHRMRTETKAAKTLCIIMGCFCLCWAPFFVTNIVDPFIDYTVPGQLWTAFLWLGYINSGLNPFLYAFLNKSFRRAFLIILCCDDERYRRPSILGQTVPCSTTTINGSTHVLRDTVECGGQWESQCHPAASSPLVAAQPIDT
5-hydroxytryptamine receptor 6, sequence (P50406 whole entry): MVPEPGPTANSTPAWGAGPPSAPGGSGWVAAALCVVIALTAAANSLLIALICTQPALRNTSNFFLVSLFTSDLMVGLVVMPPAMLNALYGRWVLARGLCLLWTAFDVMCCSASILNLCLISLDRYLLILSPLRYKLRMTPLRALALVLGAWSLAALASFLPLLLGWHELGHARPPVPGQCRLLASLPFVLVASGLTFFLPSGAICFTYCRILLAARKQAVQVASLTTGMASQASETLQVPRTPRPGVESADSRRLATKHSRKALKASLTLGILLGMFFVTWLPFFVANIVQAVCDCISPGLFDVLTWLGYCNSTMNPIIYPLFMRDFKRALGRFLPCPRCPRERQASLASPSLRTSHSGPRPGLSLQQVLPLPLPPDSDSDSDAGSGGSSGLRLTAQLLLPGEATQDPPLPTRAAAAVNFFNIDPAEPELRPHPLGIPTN

Row | Compound | Ki [1] [nM] | Log Ki [2] | Ki [3] [nM] | Ki [4] [nM] | Ki [5] [nM] | Ki [6] [nM] | Ki [7] [nM] | Ki [8] [nM] | Log Ki [9] | Log Ki [10]
1 | O=C1Nc2ccc(Cl)c3c2C1(CCCCN1CC=C(c2ccccc2)CC1)CCC3 (stereo not given) | 5.01 | > -6.5 | – | – | – | – | – | – | – | –
2 | O=C1Nc2ccc(Cl)c3c2C1(CCCCN1CC=C(c2ccc(Cl)cc2)CC1)CCC3 (stereo not given) | 7.24 | > -6 | > 1000 | > 1000 | 7.24 | > 1000 | 316 | > 1000 | > -6 | > -6
3 | O=C1Nc2cccc3c2C1(CCCCN1CC=C(c2ccc(F)cc2)CC1)CCC3 (stereo not given) | – | > -7.18 | – | – | – | – | – | – | – | –
4 | O=C1Nc2ccc(Cl)c3c2C1(CCCCN1CC=C(c2ccc(F)cc2)CC1)CCC3 (stereo not given) | 2.04 | > -6.64 | – | – | – | – | – | – | – | –

From ChEMBL document CHEMBL1136421, “New tetrahydrobenzindoles as potent and selective 5-HT(7) antagonists with increased In vitro metabolic stability” (Bioorg Med Chem Lett, 2003)
